Data published in ChEMBL document CHEMBL1141948, “Selective and orally bioavailable phenylglycine tissue factor/factor VIIa inhibitors” (Bioorg Med Chem Lett, 2005).

Tests used:
Prothrombin = Prothrombin (Homo sapiens, UniProt P00734); assay: Binding affinity to thrombin
Coagulation factor X [1] = target: T1, Coagulation factor X (Homo sapiens, UniProt P00742); assay: Binding affinity to FXa
Trypsin = Trypsin (Homo sapiens, UniProt P07477+P07478+P35030); assay: Binding affinity to trypsin; type: protein assay
Coagulation factor X [2] = target: T1, Coagulation factor X; assay: Activated partial thromboplastin time; type: functional
How it was run: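 Human citrated plasma spiked with at least six inhibitor concentrations; intrinsic-pathway clotting started with Actin FS (ellagic acid in soy phosphatides). Clotting time read by turbidity. Concentration doubling control clotting time (EC50) obtained by fitting data to exponential regression.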

[3] = target: Coagulation factor VII/tissue factor (Homo sapiens, UniProt P08709); assay: Binding affinity to FVIIa/TF; type: protein-complex assay
Homo sapiens = organism: Homo sapiens; assay: Ratio of activated partial thromboplastin time against prothrombin time (aPTT/PT); type: functional
[4] = target: Coagulation factor VII/tissue factor (Homo sapiens) (UniProt P08709+P13726); settings: Plasma
[5] = Half life in rat administered with 10 mg/kg, iv; type: ADME, organism-based; design: dose 10 mg/kg, route intravenous; settings: in vivo
How it was run: (§1)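 Rat pharmacokinetics with intravenous and oral dosing at the stated doses (mg/kg). Half-lives determined for iv and po routes; clearance (ml/min/kg), steady-state volume of distribution (l/kg) and oral bioavailability (%) derived.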

[6] = Half life in rat administered with 10 mg/kg, po; type: ADME, organism-based; design: dose 10 mg/kg, route oral; settings: in vivo; how it was run: as §1
[7] = Oral bioavailability in rat at 10 mg/kg; type: ADME, organism-based; settings: in vivo; how it was run: as §1
[8] = Half life in rat administered with 3 mg/kg, iv; type: ADME, organism-based; design: dose 3 mg/kg, route intravenous; settings: in vivo; how it was run: as §1
[9] = Clearance in rat at 3 mg/kg; type: ADME, organism-based; design: dose 3 mg/kg; settings: in vivo; how it was run: as §1
[10] = Volume of distribution in rat at 3 mg/kg; type: ADME, organism-based; design: dose 3 mg/kg; settings: in vivo, read-out: Vdss; how it was run: as §1
[11] = Half life in rat administered with 6.1 mg/kg, iv; type: ADME, organism-based; design: dose 6.1 mg/kg, route intravenous; settings: in vivo; how it was run: as §1
[12] = Clearance in rat at 6.1 mg/kg; type: ADME, organism-based; design: dose 6.1 mg/kg; settings: in vivo; how it was run: as §1
[13] = Volume of distribution in rat at 6.1 mg/kg; type: ADME, organism-based; design: dose 6.1 mg/kg; settings: in vivo, read-out: Vdss; how it was run: as §1
[14] = Oral bioavailability in rat at 6.1 mg/kg; type: ADME, organism-based; settings: in vivo; how it was run: as §1
[15] = Half life in rat administered with 10.3 mg/kg, po; type: ADME, organism-based; design: dose 10.3 mg/kg, route oral; settings: in vivo
[16] = Oral bioavailability in rat at 10.3 mg/kg; type: ADME, organism-based; settings: in vivo

T1 sequence (P00742 41-179 limits assumed): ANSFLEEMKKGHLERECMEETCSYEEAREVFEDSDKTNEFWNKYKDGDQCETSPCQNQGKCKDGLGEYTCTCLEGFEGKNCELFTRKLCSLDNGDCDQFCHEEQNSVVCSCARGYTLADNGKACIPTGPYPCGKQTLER
T1 sequence (P00742 235-488 limits assumed): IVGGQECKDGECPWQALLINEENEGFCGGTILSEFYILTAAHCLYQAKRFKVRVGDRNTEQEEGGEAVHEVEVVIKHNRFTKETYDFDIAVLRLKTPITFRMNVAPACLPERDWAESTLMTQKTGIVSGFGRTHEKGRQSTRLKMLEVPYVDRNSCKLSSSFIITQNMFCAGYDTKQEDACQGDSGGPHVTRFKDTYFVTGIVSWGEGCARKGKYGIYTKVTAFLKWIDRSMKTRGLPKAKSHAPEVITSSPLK
Chain of Coagulation factor VII/tissue factor (P08709 61-212 limits assumed): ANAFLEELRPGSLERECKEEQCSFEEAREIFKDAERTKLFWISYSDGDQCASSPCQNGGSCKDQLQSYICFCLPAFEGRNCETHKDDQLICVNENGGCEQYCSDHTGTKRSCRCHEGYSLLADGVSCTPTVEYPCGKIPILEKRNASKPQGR
Chain of Coagulation factor VII/tissue factor (P08709 213-466 limits assumed): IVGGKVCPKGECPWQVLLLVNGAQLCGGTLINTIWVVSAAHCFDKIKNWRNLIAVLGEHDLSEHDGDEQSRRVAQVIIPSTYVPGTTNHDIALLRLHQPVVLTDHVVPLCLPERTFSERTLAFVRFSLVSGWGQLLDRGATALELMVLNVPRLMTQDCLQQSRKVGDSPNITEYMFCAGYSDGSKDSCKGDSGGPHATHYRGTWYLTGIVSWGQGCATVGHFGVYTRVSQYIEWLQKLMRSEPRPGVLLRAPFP
Chain of Coagulation factor VII/tissue factor (P13726 33-295 partner limits assumed): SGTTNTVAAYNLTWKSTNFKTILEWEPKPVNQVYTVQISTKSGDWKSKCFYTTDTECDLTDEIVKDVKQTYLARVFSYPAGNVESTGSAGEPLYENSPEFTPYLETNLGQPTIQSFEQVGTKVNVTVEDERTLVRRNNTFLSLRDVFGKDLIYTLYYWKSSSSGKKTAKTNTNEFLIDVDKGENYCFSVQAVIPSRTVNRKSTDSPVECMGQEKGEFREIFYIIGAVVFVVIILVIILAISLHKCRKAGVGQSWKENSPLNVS

Structure (SMILES) | Ki (Prothrombin) [µM] | Ki (Coagulation factor X [1]) [µM] | Ki (Trypsin) [µM] | 2aPTT (Coagulation factor X [2]) [µM] | Ki [3] [µM] | Ratio (Homo sapiens) | 2PT [4] [µM] | further results
CCOc1cc(O[C@@H]2CCOC2)cc(C(Nc2ccc(C(=N)N)cc2)C(=O)O)c1 (stereo partly specified) | 11.3 | 9.1 | 9.9 | 51.7 |  |  |  | 
CCOc1cc(O[C@H]2CC[C@H](O)CC2)cc(C(Nc2ccc(C(=N)N)cc2)C(=O)O)c1 (stereo partly specified) | 5.5 | 12.2 | 4 | 29.4 | 0.11 | 5.4 | 5.4 | 
CCOC(=O)C(Nc1ccc(C(=N)NO)cc1)c1cc(OCC)cc(O[C@H]2CCOC2)c1 (stereo partly specified) |  |  |  |  |  |  |  | half-life [5]: 0.9 h; half-life [6]: 4.1 h; bioavailability [7]: 15%
C#Cc1cc(O[C@@H]2CCOC2)cc(C(Nc2ccc(C(=N)N)cc2)C(=O)O)c1 (stereo partly specified) | 8.8 | 15.3 | 6.6 | 34 | 0.129 | 3.7 | 9.1 | 
C#Cc1cc(OC2CCOCC2)cc(C(Nc2ccc(C(=N)N)cc2)C(=O)O)c1 (stereo unspecified) | 4.7 | 2.9 | 1.9 | 14.3 | 0.038 | 4.2 | 3.4 | 
CCOC(=O)C(Nc1ccc(C(=N)NO)cc1)c1cc(OCC)cc(OCC)c1 (stereo unspecified) |  |  |  |  |  |  |  | half-life [5]: 3.5 h; half-life [6]: 4.8 h; bioavailability [7]: 100%
CCOc1cc(OC2CCOCC2)cc(C(Nc2ccc(C(=N)N)cc2)C(=O)O)c1 (stereo unspecified) | > 6.6 | 2.9 | 7 | 19.8 | 0.14 | 4.1 | 4.8 | 
CCOc1cc(OC2CCN(C)CC2)cc(C(Nc2ccc(C(=N)N)cc2)C(=O)O)c1 (stereo unspecified) | 9.9 | 1.6 | 8.6 | 22.3 |  |  |  | 
CCOc1cc(O[C@H]2CCOC2)cc(C(Nc2ccc(C(=N)N)cc2)C(=O)O)c1 (stereo partly specified) | 8.6 | 2.3 | 7.3 | 17.2 |  |  |  | half-life [8]: 1.4 h; clearance [9]: 0.342 L/h/kg; Vd [10]: 0.5 L/kg
CCc1cc(OC2CCOCC2)cc(C(Nc2ccc(C(=N)N)cc2)C(=O)O)c1 (stereo unspecified) | 1.6 | > 7.5 | 4.8 | 15.6 |  |  |  | 
CCOc1cc(-c2cccnc2)cc(C(Nc2ccc(C(=N)N)cc2)C(=O)O)c1 (stereo unspecified) | 10.2 | 2.2 | 8 | 57.6 | 0.51 | 4.9 | 11.8 | 
CCOc1cc(-c2ccccc2)cc(C(Nc2ccc(C(=N)N)cc2)C(=O)O)c1 (stereo unspecified) | 7.3 | 1.4 | > 68 | 69.9 | 0.13 | 2 | 35.6 | 
CCOc1cc(C(Nc2ccc(C(=N)N)cc2)C(=O)O)ccc1OCc1ccccc1 (stereo unspecified) | 0.085 | 0.79 | 1 |  | 0.028 |  | 8.8 | 
COc1cc(C(Nc2ccc(C(=N)N)cc2)C(=O)O)ccc1OCc1ccccc1 (stereo unspecified) | 0.074 | 0.73 | 0.31 |  | 0.061 |  | 11.9 | 
CCOc1cc(OCC)cc(C(Nc2ccc(C(=N)N)cc2)C(=O)O)c1 (stereo unspecified) | > 35 | 5.6 | 16.9 |  |  |  |  | half-life [11]: 2.9 h; clearance [12]: 0.156 L/h/kg; Vd [13]: 0.3 L/kg; bioavailability [14]: 2%
CCOc1cc(OC2CCN(S(C)(=O)=O)CC2)cc(C(Nc2ccc(C(=N)N)cc2)C(=O)O)c1 (stereo unspecified) | > 3.5 | 4.4 | 3.5 | 26.9 | 0.18 | 5.6 | 4.8 | 
CCOc1cc(OCC)cc(C(Nc2ccc(C(=N)NO)cc2)C(=O)O)c1 (stereo unspecified) |  |  |  |  |  |  |  | half-life [15]: 5 h; bioavailability [16]: 30%
CCOc1cc(O[C@H]2CCOC2)cc([C@@H](Nc2ccc(C(=N)N)cc2)C(=O)O)c1 | 4.6 | 1.5 | 4.5 | 10.3 |  |  |  | 
C#Cc1cc(O[C@H]2CCOC2)cc(C(Nc2ccc(C(=N)N)cc2)C(=O)O)c1 (stereo partly specified) | 9.5 | 2.6 | 5.4 | 12.9 | 0.065 | 3 | 4.3 | 
C=Cc1cc(OC2CCOCC2)cc(C(Nc2ccc(C(=N)N)cc2)C(=O)O)c1 (stereo unspecified) | 2.9 | 13.3 | 8.7 | 23.7 | 0.069 | 4 | 5.9 | 
